Compound activity deposited in PubChem BioAssay by several laboratories.
Sampled rows, rich in hits. Any-hit rate of the full collection: about 4.1%.
Dynein cargo inh: blocks dynein driven cargo transport along microtubules | hit rate 0.47% among 220,000 | z-score, hits read low | 3617.4 mouse cells, GR-EGFP nuclear translocation imaging; test concentration mostly 20 µM; stimulated with dexamethasone, 1 µM; stronger effect = lower value | AID 1381;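 active = plate z-score of nuclear minus cytoplasmic receptor signal below a set negative limit, without overly bright fluorescence or cell loss, cut at about -3.5 in these data, passing the limit was not always enough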;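 also: z-score of nuclear minus cytoplasmic ring GR-EGFP intensity difference per well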
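medium = tetracycline-free induction medium containing charcoal-stripped FBS | also added = 1.0 µM final dexamethasone stimulus | schedule = 48 h induction, 1 h compound, 30 min dex at 37 °C | technique = fixed, Hoechst-stained cells imaged at 10x for EGFP | measure = GR-EGFP nuclear translocation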
Cl transport mod: KCC2 (human) Cl- transport modulation; Q9H2X9; KCC2 cells, thallium flux FluoZin-2 fluorescence; B-score of Tl+ flux slope (higher = more flux/activation; lower = inhibition) at 10 µM; hit rate 2.2% among 190,000; AID 1456;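 active = thallium flux slope and its plate-corrected score both differing from the plate sample mean at a set confidence after two filtering rounds, in either direction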;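 also: slope of fluorescence scaled to starting intensity during 10 to 20 s after thallium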
Redox H2O2 prof: compounds producing H2O2 with reducing agent – biochemical, NIH compound library profiling, artefact control for MLSCN library redox annotation, primary screen | DTT-dependent redox cycling H2O2, phenol red/HRP absorbance; 100% = 100 µM peroxide control, 0% = buffer | activation, % at 10 µM | hit rate 0.03% among 200,000;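 active = activation of at least 50% relative to the plate's high and low controls in the primary single-dose screen; inactive = activation below 50%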;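 also: compound incubated with DTT at 0.8 mM final as the reducing agent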
Autophagy mod: alters autophagy in cells; MEF GFP-LC3 puncta imaging; test concentration mostly 10 µM; calls only at 10 µM (by protocol); hit rate 0.98% among 190,000; AID 463193;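 active = percentage of spot-positive cells more than 3 SD above its plate mean, without a fluorescence outlier flag or 80% toxicity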;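 also: spot-positive cell cutoff set from DMSO-treated cells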
ROMK mod: human ROMK K+ channel modulation, primary screen. hit rate 2% among 130,000. B-score at 10 µM. AID 1918. Tet-inducible ROMK, thallium flux fluorescence; actives lie on both sides. P48048;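 active = signal ratio slope over the read window, or its plate-corrected B-score, at least 3 SD from the plate mean, either direction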;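 also: B-score of the F/F0 ratio slope over 7 to 12 s after thallium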
Target sequence (P48048 whole entry, looked up): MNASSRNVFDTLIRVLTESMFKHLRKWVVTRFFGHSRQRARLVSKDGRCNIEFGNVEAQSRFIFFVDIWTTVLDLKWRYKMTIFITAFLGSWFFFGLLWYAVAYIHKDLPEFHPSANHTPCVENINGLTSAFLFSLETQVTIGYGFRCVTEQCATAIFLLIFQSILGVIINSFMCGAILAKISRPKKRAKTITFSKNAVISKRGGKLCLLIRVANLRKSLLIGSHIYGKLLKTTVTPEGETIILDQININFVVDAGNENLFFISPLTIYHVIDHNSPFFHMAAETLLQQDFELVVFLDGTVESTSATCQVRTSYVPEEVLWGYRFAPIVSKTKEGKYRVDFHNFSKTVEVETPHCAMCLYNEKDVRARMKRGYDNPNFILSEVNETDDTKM
Starred values were filed as active, the others as inactive; i = inactive; . = no result shown; + = active, no number.

SMILES	Dynein cargo inh	Cl transport mod	Redox H2O2 prof	Autophagy mod	ROMK mod
COC(=O)c1cc(-c2ccc(NC(C)=O)cc2)nc2ccccc12	0.061	-0.3	0	i	0.0098
Nc1ccccc1-c1nnn(CC(=O)N2CCCc3ccccc32)n1	-0.54	.	0	+	.
O=C(N/N=C/c1ccccc1C(=O)O)c1ccccc1Br	1.3	0.41	0	i	0.037
CC(=O)c1ccc(N2CCN(C(=O)c3ccc4c(Cl)c5c(nc4c3)CCCC5)CC2)cc1	-3.6*	0.4	0	i	.
S=c1[nH]nc(C2COc3ccccc3O2)o1 (stereo unspecified)	0.68	-6.9*	0	i	.
CCOC(=O)c1cc(NC(=O)Nc2ccccn2)c(C)nc1C	-1.1	-0.84	-3	i	-0.0025
COc1cccc(-n2nc(C(C)=O)c(C#N)c2-c2ccco2)c1	0.49	0.23	0	i	0.89
O=c1[nH]c(-c2ccc(Cl)cc2)nc(=S)[nH]1	0.6	-0.28	.	.	0.61
Cc1ccccc1NC(=S)NC(=O)c1cncc(Br)c1	-1.2	29*	0	i	-0.1
COC(=O)CCSc1cc(NCCOC(C)=O)c([N+](=O)[O-])c2nonc12	-0.43	0.6	0	i	-1.9
CCN1C(=O)/C(=C/N(C(C)=O)c2ccccc2)N(c2ccccc2)C1=S	-1.5	.	0	i	-3.8*
COn1c(=S)[nH]c2ccccc2c1=O	-0.32	.	0	i	0.85
Cc1noc(C)c1COc1ccc(C(=O)OCC(=O)NC23CC4CC(CC(C4)C2)C3)cc1	-0.59	.	0	i	-0.26
CCN(CC(=O)Nc1cccc(C#N)c1)CC(=O)Nc1cccc(OC)c1	1	-0.75	0	i	-0.45
Fc1cccc(-c2cc3nc4c(c(N5CCC6(CC5)OCCO6)n3n2)CCCC4)c1	0.64	-1.2	-1	+	-0.11
CC(=O)Oc1ccc2c(c1)Oc1cc(OC(C)=O)ccc1C21OC(=O)c2ccccc21	-4.7*	i	0	i	.
COc1ccc(CN2CCN(C(=O)C3CCC(CNS(=O)(=O)c4ccc(C)cc4)CC3)CC2)c(OC)c1OC (stereo unspecified)	0.047	-0.013	-2	+	-0.034
CCOC(=O)c1nn(-c2cccc(OC)c2)c2nc(Nc3ccccc3)cc(=O)n12	0.6	.	-1	+	0.28
COc1cccc(/C=N/n2c(-c3cccs3)n[nH]c2=S)c1	0.23	24*	-5	i	.
O=C1NC(=S)S/C1=C\c1ccc(SCc2ccco2)o1	0.94	119*	0	i	-2.8*
O=C(COc1ccc2ccccc2c1CN1CCOCC1)N1CCc2ccccc21	-0.68	-7.9*	3	i	.
OCCC1CN(Cc2nc(-c3ccccc3)cs2)CCN1CCc1ccccc1 (stereo unspecified)	-0.32	-3.5	-1	i	-3.2
Cn1c(SCC(=O)Nc2cccc(S(=O)(=O)NC3=NCCCCC3)c2)nnc1-c1ccccc1	-0.76	0.33	-2	i	-0.037
C=CCN(CC=C)C(=O)CCc1nnc(CCc2c[nH]c3ccccc23)o1	2	-0.66	0	i	.
Cc1cccc2cc(C(c3nnnn3Cc3ccccc3)N3CCCc4ccccc43)c(=O)[nH]c12 (stereo unspecified)	1.4	0.13	1	+	-0.79
SMILES	Dynein cargo inh	Cl transport mod	Redox H2O2 prof	Autophagy mod	ROMK mod
N#Cc1cc(-c2ccccc2)nc(N2CCNCC2)n1	-1.1	-0.79	.	.	.
O=S(=O)(NCc1ccccc1F)NCc1ccccc1F	-0.77	-0.52	-1	i	.
O=C1NCCN(Cc2ccc(Cl)c(F)c2)C1CC(=O)N1CCCCO1 (stereo unspecified)	0.56	.	0	i	-0.36
Cc1cc(N2C(=O)C=CC2=O)c([N+](=O)[O-])cc1C	-6.3*	-0.53	0	i	-0.86
Cc1cc(N2CCN(c3nc(N4CCOCC4)nc4ccccc34)CC2)c2ccccc2n1	-0.48	.	0	+	.
CC1CCc2c(sc(NS(=O)(=O)c3ccccc3)c2C(=O)OC(C)C)C1 (stereo unspecified)	1.5	10*	0	i	0.088
CCC1CCC(C(=O)NC(CCSC)C(=O)NCCN(CC(C)C)CC(C)C)CC1 (stereo unspecified)	-0.035	-1.3	-1	i	-0.21
